Reference: ChEMBL document CHEMBL3227981, “Studies on biologically active nucleosides and nucleotides. 5. Synthesis and antitumor activity of some 2,2'-anhydro-1-(3',5'-di-O-acyl-beta-D-arabinofuranosyl)cytosine salts and 2,2'-anhydro-1-(3'-O-acyl-beta-D-arabinofuranoxyl)cytosine 5'-phosphates” (J Med Chem, 1979)

Key:
L1210 [1] = assay: Antitumor activity against mouse L1210 cells allografted in BDF1 mouse assessed as increase of host life span at 6.25 mg/kg, ip qd for 5 days; type: functional; conditions: route intraperitoneal
Method in brief: (§1)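 BDF1 mice were given 1×10^5 L1210 cells ip. Compound was dissolved or suspended in 0.9% NaCl with 0.1% HCO-60 and given ip daily for 5 days, starting 24 h after inoculation. Groups had 6–10 mice. ILS = (T/C − 1) × 100, from mean survival time of treated versus control mice, observed over 60 days.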

L1210 [2] = assay: Antitumor activity against mouse L1210 cells allografted in BDF1 mouse assessed as increase of host life span at 25 mg/kg, ip qd for 5 days; type: functional; conditions: route intraperitoneal; method in brief: as §1
L1210 [3] = assay: Antitumor activity against mouse L1210 cells allografted in BDF1 mouse assessed as increase of host life span at 100 mg/kg, ip qd for 5 days; type: functional; conditions: route intraperitoneal; method in brief: as §1
L1210 [4] = assay: Antitumor activity against mouse L1210 cells allografted in BDF1 mouse assessed as increase of host life span at 100 mg/kg, po qd for 5 days; type: functional
Method in brief: (§2)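 L1210 cells (1×10^5) were implanted ip in BDF1 mice. Oral dosing began 24 h later and ran once daily for 5 days, with compound in 0.9% saline containing 0.1% HCO-60 as solution or suspension. Six to ten mice per group. Percent ILS was (T/C − 1) × 100 on mean survival time, with a 30-day observation period.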

[5] = Toxicity in ip dosed ICR mouse up to 3 weeks; type: organism-based; conditions: in vivo
Method in brief: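 Maximum tolerated dose was set from a single ip injection into three female ICR mice weighing 20–21 g, followed by 3 weeks of observation.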

L1210 [6] = assay: Antitumor activity against mouse L1210 cells allografted in BDF1 mouse assessed as increase of host life span at 200 mg/kg, po qd for 5 days; type: functional; method in brief: as §2

SMILES | Activity (L1210 [1]) [%] | Activity (L1210 [2]) [%] | Activity (L1210 [3]) [%] | Activity (L1210 [4]) [%] | MTD at 504 h [5] [mg/kg] | Activity (L1210 [6]) [%]
CCCCCCCCCCCOC(=O)CCC(=O)OC[C@H]1O[C@@H]2[C@H](Oc3nc(=N)ccn32)[C@@H]1OC(=O)CCC(=O)OCCCCCCCCCCC.Cl | 15.4 | 43.6 | 94.6 | 10.8 | 750 | –
CCCCSCCCCCCCCCCC(=O)OC[C@H]1O[C@@H]2[C@H](Oc3nc(=N)ccn32)[C@@H]1OC(=O)CCCCCCCCCCSCCCC.Cl | 26.7 | 164 | >624.3 | 4 | 500 | 13.3
CCCC(=O)OCCCCCCCCCCC(=O)OC[C@H]1O[C@@H]2[C@H](Oc3nc(=N)ccn32)[C@@H]1OC(=O)CCCCCCCCCCOC(=O)CCC.Cl | 5.1 | 66.7 | 86.7 | 13.3 | 300 | 33.3
CC(C)(C)c1ccc(C(=O)OC[C@H]2O[C@@H]3[C@H](Oc4nc(=N)ccn43)[C@@H]2OC(=O)c2ccc(C(C)(C)C)cc2)cc1.Cl | 26.7 | 84 | 116.7 | 22.7 | 300 | 26.7
CCCCC(=O)O[C@H]1[C@H]2Oc3nc(=N)ccn3[C@@H]2O[C@@H]1COP(=O)(O)O | 15.8 | 37 | 64.6 | 22.7 | 750 | 45.6
CCCCCCCCCCCCCCCC(=O)OC[C@H]1O[C@@H]2[C@H](Oc3nc(=N)ccn32)[C@@H]1OC(=O)CCCCCCCCCCCCCCC.Cl | 59 | 151.3 | >528.2 | 0 | 750 | 22.5
Cl.N=c1ccn2c(n1)O[C@@H]1[C@H](O)[C@@H](CO)O[C@H]12 | – | 42.3 | 76.9 | 32.5 | 3000 | 69.2
